In ChEMBL document CHEMBL2424608, “Discovery of novel N-substituted carbazoles as neuroprotective agents with potent anti-oxidative activity” (Eur J Med Chem, 2013):
Activity calls are given as the source filed them. The calls are words filed in the database; no cut-off is given here.

What follows are compounds tested on HT-22 (assay: Neuroprotective activity against mouse HT22 cells assessed as inhibition of glutamate-induced cell shrinkage and debris pretreated at 3 uM for 30 mins measured after 24 hrs by phase-contrast microscopy). Settings: not given.
Assay type: functional, cell-based
In short: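 HT22 cells get compound 30 min before glutamate (2 mM). Morphology is viewed by inverted phase-contrast microscopy.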
In the case of `Cc1ccc(-n2c3ccccc3c3ccc(-c4ccccc4)cc32)cc1`, the inhibition is reported as “Active”.

These compounds were tested on HT-22 (assay: Neuroprotective activity against mouse HT22 cells assessed as inhibition of glutamate-induced ROS production pretreated for 30 mins measured after 10 hrs by DHE-based fluorescence assay). Settings: not given.
Assay type: functional, cell-based
In short: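 HT22 cells get compound for 30 min, then glutamate (2 mM). After exposure, cells are washed with PBS pH 7.4 and loaded with DHE at 10 µM in serum-free DMEM for 30 min. Fluorescence microscopy plus plate-reader intensity at ex 485/em 595 nm.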
`Cc1ccc(-n2c3ccccc3c3ccc(-c4ccccc4)cc32)cc1` was tested, and the inhibition was “Dose-dependent effect”.

Each compound was assayed on HT-22 (assay: Neuroprotective activity against mouse HT22 cells assessed as inhibition of glutamate-induced cell injury pretreated for 30 mins measured after 24 hrs by MTT assay). Settings: not given.
Assay type: functional, cell-based
In short: (§1)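 HT22 mouse hippocampal cells in DMEM/10% FBS at 37 °C, 5% CO2, seeded at 4000 cells/well. Compound (30 mM DMSO stock, diluted in medium) added 30 min before glutamate (2 mM) or HCA (500 µM), then 24 h exposure. Controls get vehicle. Viability by MTT (500 µg/mL, 1 h, 37 °C), DMSO solubilisation, A570 relative to control = 100%. n = 6.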
With `Cc1ccc(-n2c3ccccc3c3ccc(-c4ccccc4)cc32)cc1` the inhibition was “Dose-dependent effect”.

The compounds below were run on HT-22 (assay: Neuroprotective activity against mouse HT22 cells assessed as inhibition of HCA-induced cell injury pretreated at 30 uM for 30 mins measured after 24 hrs by MTT assay). Settings: not given.
Assay type: functional
In short: as §1
With `COc1ccc2c3ccccc3n(S(=O)(=O)c3ccc(C)cc3)c2c1` the inhibition at 30 µM was 0%. `Cc1ccc(S(=O)(=O)n2c3ccccc3c3ccccc32)cc1` showed an inhibition at 30 µM of 34%. `COc1ccc2c(c1)c1ccccc1n2S(=O)(=O)c1ccc(C)cc1` showed an inhibition at 30 µM of 0%. With `CCc1ccc(S(=O)(=O)n2c3ccccc3c3ccccc32)cc1` the inhibition at 30 µM was 30%. Work on `Cc1ccc(-n2c3ccccc3c3ccccc32)cc1` yielded an inhibition at 30 µM of 0%. Compound `Fc1cccc(-n2c3ccccc3c3ccccc32)c1` has an inhibition at 30 µM of 0%. In the case of `CCCCn1c2ccccc2c2ccccc21`, the inhibition at 30 µM is reported as 0%. With `c1ccc2c(c1)sc1ccccc12` the inhibition was “inactive”. In the case of `Cc1ccc(S(=O)(=O)n2c3ccccc3c3ccc(C#N)cc32)cc1`, the inhibition at 30 µM is reported as 0%. Compound `COc1ccc2c(c1)c1ccccc1n2-c1ccc(C(C)(C)C)cc1` has an inhibition at 30 µM of 0%. `Cc1ccc(-n2c3ccccc3c3ccc4ccccc4c32)cc1` gave an inhibition at 30 µM of 0%. For `CC(C)(C)c1ccc(-n2c3ccccc3c3ccccc32)cc1`, the inhibition at 30 µM was 63%. `Cc1ccc(-n2c3ccccc3c3ccc(-c4ccccc4)cc32)cc1` was tested, and the inhibition at 30 µM was 44%.

Each compound was assayed on HT-22 (assay: Cytotoxicity against mouse HT22 cells at 30 uM by LDH assay). Settings: ht-22, 30 µM.
Assay type: cell-based
In short: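 HT22 cells given compound alone at 30 µM; cytotoxicity read by LDH release assay.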
`Cc1ccc(-n2c3ccccc3c3ccc(-c4ccccc4)cc32)cc1` was tested, and the Activity was “Non-toxic”.

What follows are compounds tested on HT-22 (assay: Neuroprotective activity against mouse HT22 cells assessed as inhibition of HCA-induced cell injury pretreated at 3 uM for 30 mins measured after 24 hrs by MTT assay). Settings: not given.
Assay type: functional
In short: as §1
In the case of `COc1ccc2c3ccccc3n(S(=O)(=O)c3ccc(C)cc3)c2c1`, the inhibition at 3 µM is reported as 0%. `Cc1ccc(S(=O)(=O)n2c3ccccc3c3ccccc32)cc1` was tested, and the inhibition at 3 µM was 4%. `COc1ccc2c(c1)c1ccccc1n2S(=O)(=O)c1ccc(C)cc1` showed an inhibition at 3 µM of 0%. `CCc1ccc(S(=O)(=O)n2c3ccccc3c3ccccc32)cc1` showed an inhibition at 3 µM of 0%. `Cc1ccc(-n2c3ccccc3c3ccccc32)cc1` gave an inhibition at 3 µM of 0%. Compound `Fc1cccc(-n2c3ccccc3c3ccccc32)c1` has an inhibition at 3 µM of 0%. `CCCCn1c2ccccc2c2ccccc21` was tested, and the inhibition at 3 µM was 0%. `Cc1ccc(S(=O)(=O)n2c3ccccc3c3ccc(C#N)cc32)cc1` showed an inhibition at 3 µM of 0%. `COc1ccc2c(c1)c1ccccc1n2-c1ccc(C(C)(C)C)cc1` was tested, and the inhibition at 3 µM was 0%. Work on `Cc1ccc(-n2c3ccccc3c3ccc4ccccc4c32)cc1` yielded an inhibition at 3 µM of 0%. Work on `CC(C)(C)c1ccc(-n2c3ccccc3c3ccccc32)cc1` yielded an inhibition at 3 µM of 2%. Work on `Cc1ccc(-n2c3ccccc3c3ccc(-c4ccccc4)cc32)cc1` yielded an inhibition at 3 µM of 64%.

Each compound was assayed on HT-22 (assay: Neuroprotective activity against mouse HT22 cells assessed as inhibition of HCA-induced cell injury pretreated at 10 uM for 30 mins measured after 24 hrs by MTT assay). Settings: not given.
Assay type: functional
In short: as §1
For `COc1ccc2c3ccccc3n(S(=O)(=O)c3ccc(C)cc3)c2c1`, the inhibition at 10 µM was 0%. `Cc1ccc(S(=O)(=O)n2c3ccccc3c3ccccc32)cc1` was tested, and the inhibition at 10 µM was 13%. `COc1ccc2c(c1)c1ccccc1n2S(=O)(=O)c1ccc(C)cc1` gave an inhibition at 10 µM of 0%. Compound `CCc1ccc(S(=O)(=O)n2c3ccccc3c3ccccc32)cc1` has an inhibition at 10 µM of 6%. Compound `Cc1ccc(-n2c3ccccc3c3ccccc32)cc1` has an inhibition at 10 µM of 0%. Compound `Fc1cccc(-n2c3ccccc3c3ccccc32)c1` has an inhibition at 10 µM of 0%. In the case of `CCCCn1c2ccccc2c2ccccc21`, the inhibition at 10 µM is reported as 0%. Compound `Cc1ccc(S(=O)(=O)n2c3ccccc3c3ccc(C#N)cc32)cc1` has an inhibition at 10 µM of 0%. With `COc1ccc2c(c1)c1ccccc1n2-c1ccc(C(C)(C)C)cc1` the inhibition at 10 µM was 0%. Compound `Cc1ccc(-n2c3ccccc3c3ccc4ccccc4c32)cc1` has an inhibition at 10 µM of 0%. Compound `CC(C)(C)c1ccc(-n2c3ccccc3c3ccccc32)cc1` has an inhibition at 10 µM of 30%. In the case of `Cc1ccc(-n2c3ccccc3c3ccc(-c4ccccc4)cc32)cc1`, the inhibition at 10 µM is reported as 77%.

Each compound was assayed on HT-22 (assay: Neuroprotective activity against mouse HT22 cells assessed as inhibition of glutamate-induced cell injury pretreated at 30 uM for 30 mins measured after 24 hrs by MTT assay). Settings: not given.
Assay type: functional
In short: as §1
`COc1ccc2c3ccccc3n(S(=O)(=O)c3ccc(C)cc3)c2c1` was tested, and the inhibition at 30 µM was 4%. `Cc1ccc(S(=O)(=O)n2c3ccccc3c3ccccc32)cc1` was tested, and the inhibition at 30 µM was 47%. Compound `COc1ccc2c(c1)c1ccccc1n2S(=O)(=O)c1ccc(C)cc1` has an inhibition at 30 µM of 5.2%. Work on `CCc1ccc(S(=O)(=O)n2c3ccccc3c3ccccc32)cc1` yielded an inhibition at 30 µM of 28%. `Cc1ccc(-n2c3ccccc3c3ccccc32)cc1` showed an inhibition at 30 µM of 0%. In the case of `Fc1cccc(-n2c3ccccc3c3ccccc32)c1`, the inhibition at 30 µM is reported as 0%. `CCCCn1c2ccccc2c2ccccc21` showed an inhibition at 30 µM of 0%. With `c1ccc2c(c1)sc1ccccc12` the inhibition was “inactive”. For `Cc1ccc(S(=O)(=O)n2c3ccccc3c3ccc(C#N)cc32)cc1`, the inhibition at 30 µM was 7%. `COc1ccc2c(c1)c1ccccc1n2-c1ccc(C(C)(C)C)cc1` showed an inhibition at 30 µM of 0%. In the case of `Cc1ccc(-n2c3ccccc3c3ccc4ccccc4c32)cc1`, the inhibition at 30 µM is reported as 0%. Compound `CC(C)(C)c1ccc(-n2c3ccccc3c3ccccc32)cc1` has an inhibition at 30 µM of 70%. `Cc1ccc(-n2c3ccccc3c3ccc(-c4ccccc4)cc32)cc1` was tested, and the inhibition at 30 µM was 50%.

Each compound was assayed on HT-22 (assay: Neuroprotective activity against mouse HT22 cells assessed as inhibition of glutamate-induced cell injury pretreated at 10 uM for 30 mins measured after 24 hrs by MTT assay). Settings: not given.
Assay type: functional
In short: as §1
`COc1ccc2c3ccccc3n(S(=O)(=O)c3ccc(C)cc3)c2c1` showed an inhibition at 10 µM of 2%. In the case of `Cc1ccc(S(=O)(=O)n2c3ccccc3c3ccccc32)cc1`, the inhibition at 10 µM is reported as 10%. `COc1ccc2c(c1)c1ccccc1n2S(=O)(=O)c1ccc(C)cc1` showed an inhibition at 10 µM of 3%. For `CCc1ccc(S(=O)(=O)n2c3ccccc3c3ccccc32)cc1`, the inhibition at 10 µM was 3%. `Cc1ccc(-n2c3ccccc3c3ccccc32)cc1` showed an inhibition at 10 µM of 0%. For `Fc1cccc(-n2c3ccccc3c3ccccc32)c1`, the inhibition at 10 µM was 0%. In the case of `CCCCn1c2ccccc2c2ccccc21`, the inhibition at 10 µM is reported as 0%. Compound `Cc1ccc(S(=O)(=O)n2c3ccccc3c3ccc(C#N)cc32)cc1` has an inhibition at 10 µM of 2%. Compound `COc1ccc2c(c1)c1ccccc1n2-c1ccc(C(C)(C)C)cc1` has an inhibition at 10 µM of 0%. With `Cc1ccc(-n2c3ccccc3c3ccc4ccccc4c32)cc1` the inhibition at 10 µM was 0%. Compound `CC(C)(C)c1ccc(-n2c3ccccc3c3ccccc32)cc1` has an inhibition at 10 µM of 35%. With `Cc1ccc(-n2c3ccccc3c3ccc(-c4ccccc4)cc32)cc1` the inhibition at 10 µM was 69%.

Each compound was assayed on HT-22 (assay: Neuroprotective activity against mouse HT22 cells assessed as inhibition of glutamate-induced cell injury pretreated at 3 uM for 30 mins measured after 24 hrs by MTT assay). Settings: not given.
Assay type: functional
In short: as §1
`COc1ccc2c3ccccc3n(S(=O)(=O)c3ccc(C)cc3)c2c1` was tested, and the inhibition at 3 µM was 0.8%. With `Cc1ccc(S(=O)(=O)n2c3ccccc3c3ccccc32)cc1` the inhibition at 3 µM was 0%. Work on `COc1ccc2c(c1)c1ccccc1n2S(=O)(=O)c1ccc(C)cc1` yielded an inhibition at 3 µM of 0%. `CCc1ccc(S(=O)(=O)n2c3ccccc3c3ccccc32)cc1` showed an inhibition at 3 µM of 0%. `Cc1ccc(-n2c3ccccc3c3ccccc32)cc1` was tested, and the inhibition at 3 µM was 0%. `Fc1cccc(-n2c3ccccc3c3ccccc32)c1` gave an inhibition at 3 µM of 0%. `CCCCn1c2ccccc2c2ccccc21` showed an inhibition at 3 µM of 0%. Work on `Cc1ccc(S(=O)(=O)n2c3ccccc3c3ccc(C#N)cc32)cc1` yielded an inhibition at 3 µM of 3%. `COc1ccc2c(c1)c1ccccc1n2-c1ccc(C(C)(C)C)cc1` gave an inhibition at 3 µM of 0%. In the case of `Cc1ccc(-n2c3ccccc3c3ccc4ccccc4c32)cc1`, the inhibition at 3 µM is reported as 0%. In the case of `CC(C)(C)c1ccc(-n2c3ccccc3c3ccccc32)cc1`, the inhibition at 3 µM is reported as 0%. Work on `Cc1ccc(-n2c3ccccc3c3ccc(-c4ccccc4)cc32)cc1` yielded an inhibition at 3 µM of 63%.

Each compound was assayed on HT-22 (assay: Neuroprotective activity against mouse HT22 cells assessed as inhibition of glutamate-induced GSH depletion pretreated at 10 to 30 uM for 30 mins measured after 10 hrs by glutathione assay kit). Settings: not given.
With `Cc1ccc(-n2c3ccccc3c3ccc(-c4ccccc4)cc32)cc1` the inhibition was “inactive”.
